From PubChem BioAssay AID651935 (Vanderbilt Specialized Chemistry Center, 2012) come the findings set out here.

Active and inactive are the calls of the source. No rule for the calls is given here.

The assay concerns the target Muscarinic acetylcholine receptor M4 (Rattus norvegicus) (UniProt P08485). The assay can be described thus: M4 receptor potentiation by M5-directed compounds, selectivity assay for M5 PAM discovery project, CHO cells, rat M4, calcium flux (AID 651935). As to conditions: CHO-K1 rat M4/Gqi5, Fluo-4 calcium flux, ACh EC20; series mostly up to 30 µM. An outline of the steps: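 Material: CHO-K1 cells stably expressing rat M4 receptor with chimeric Gqi5; Buffer or medium: HBSS plus HEPES and probenecid, pH 7.4; Probe or stimulus: acetylcholine EC20; Dosing: 0.3% DMSO final; Times: dye load 45-60 min 37 °C, compound 1.5 min pre-incubation; Signal: Fluo-4 calcium fluorescence; Read-out: % of maximal acetylcholine response.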

Muscarinic acetylcholine receptor M4 (Rattus norvegicus), sequence (P08485 whole entry, looked up): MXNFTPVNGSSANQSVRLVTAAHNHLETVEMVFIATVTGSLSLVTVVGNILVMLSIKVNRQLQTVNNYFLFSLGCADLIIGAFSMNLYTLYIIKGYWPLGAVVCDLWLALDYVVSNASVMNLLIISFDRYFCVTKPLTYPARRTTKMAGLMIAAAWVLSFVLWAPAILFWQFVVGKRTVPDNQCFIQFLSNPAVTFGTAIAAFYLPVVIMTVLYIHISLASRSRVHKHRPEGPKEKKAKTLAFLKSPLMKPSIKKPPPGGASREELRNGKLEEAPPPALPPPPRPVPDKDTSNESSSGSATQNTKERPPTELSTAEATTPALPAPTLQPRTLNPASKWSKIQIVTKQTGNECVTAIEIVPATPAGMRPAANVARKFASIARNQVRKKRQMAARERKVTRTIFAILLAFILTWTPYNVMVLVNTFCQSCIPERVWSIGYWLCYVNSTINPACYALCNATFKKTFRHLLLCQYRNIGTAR

Regarding `O=C1C(=O)N(CCOc2ccccc2)c2ccc(OC(F)(F)F)cc21`, the outcome was inactive.
